Screens as filed in PubChem BioAssay.
Compounds with a hit are over-represented: about 3.5% of the library has one in this group of screens.
MrgX1 antagonist – blocks BAM8-22 activation of human MrgX1 receptor; MRGX1-HEK293 calcium flux, Fluo-4, BAM8-22 antagonism; hits give low values; B-score at 10 µM; 310,000 tested, 1.3% active;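 active = calcium-response B-score plate-corrected more than 3 library SD below zero, starting fluorescence within 5 deviations, no agonist response on first addition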;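 note: peak minus trough fluorescence over baseline after final BAM8-22 challenge near maximal dose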
Target sequence (Q96LB2 whole entry, looked up): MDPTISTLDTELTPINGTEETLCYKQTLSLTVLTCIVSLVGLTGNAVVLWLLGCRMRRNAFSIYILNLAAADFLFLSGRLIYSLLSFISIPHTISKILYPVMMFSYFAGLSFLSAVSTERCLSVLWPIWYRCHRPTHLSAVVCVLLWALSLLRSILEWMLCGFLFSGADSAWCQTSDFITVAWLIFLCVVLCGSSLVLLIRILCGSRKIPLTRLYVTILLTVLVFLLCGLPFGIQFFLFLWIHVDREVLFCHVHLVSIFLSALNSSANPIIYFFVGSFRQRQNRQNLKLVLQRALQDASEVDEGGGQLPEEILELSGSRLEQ
RGS4 act – RGS4 potentiation or activation | HEK293 M3R/inducible RGS4, carbachol calcium flux Fluo4; hits give low values | B-score at 10 µM | 310,000 tested, 0.92% active | AID 463111;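 active = B-score of the integrated calcium signal more than 4 SD below the library mean, with starting fluorescence not abnormally high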;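 note: negative B-score means reduced calcium response which marks RGS4 activation or potentiation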
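Also added: carbachol at ECmax as muscarinic agonist stimulus; Assay system: HEK293 cells with stable M3R and inducible RGS4; Timing: overnight RGS4 induction, 30 min dye load 37 °C, 20 min compound RT; Measured by: Fluo4-AM (2 µM) calcium-flux fluorescence, kinetic read.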
MrgX1 agonist – activates human MrgX1 receptor signaling | B-score at 10 µM | MrgX1-HEK293 cells, Fluo-4 calcium fluorescence, agonist mode; hits give high values | 310,000 tested, 0.44% active | Q96LB2;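 active = calcium response B-score plate-corrected fluorescence ratio at least 3 library SD, with starting fluorescence B-score inside 5 SD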
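times = overnight plating, then 30 min 37 °C plus 30 min room-temperature dye loading | assay system = stable human MrgX1 HEK293 cell line | input = fifteen thousand cells per well | signal = kinetic calcium dye fluorescence, Fluo-4 NW | dosing = compound delivered in addition one of three | read-out = B-scored fluorescence response ratio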
MrgX1 allo act – human MrgX1 positive allosteric modulation, primary screen | Q96LB2 | MrgX1-HEK293, Fluo-4 calcium flux, FDSS; hits give high values | B-score at 10 µM | 310,000 tested, 0.63% active;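 active = plate-corrected calcium response at least 3 library SD above typical, normal starting fluorescence, not activating the receptor alone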;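 note: compound read alongside a low EC10 to EC30 dose of BAM8-22 agonist; peak minus trough fluorescence over baseline measured at the second addition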
RGS4 block – inhibitors of human RGS4; 310,000 tested, 0.45% active; HEK293 M3R/RGS4 inducible, Fluo-4 calcium flux; hits give high values; triggered by carbachol at its EC20; P49798; B-score at 10 µM;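 active = B-score, a plate-corrected calcium signal, over three deviations above library mean, with baseline fluorescence within five deviations of library mean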;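 note: RGS4 expression induced by doxycycline in cells with stable M3 receptor; B-score is computed from the integrated fluorescence ratio over baseline after carbachol; higher B-score means a larger calcium signal and so more RGS4 inhibition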
Target sequence (P49798 whole entry, looked up): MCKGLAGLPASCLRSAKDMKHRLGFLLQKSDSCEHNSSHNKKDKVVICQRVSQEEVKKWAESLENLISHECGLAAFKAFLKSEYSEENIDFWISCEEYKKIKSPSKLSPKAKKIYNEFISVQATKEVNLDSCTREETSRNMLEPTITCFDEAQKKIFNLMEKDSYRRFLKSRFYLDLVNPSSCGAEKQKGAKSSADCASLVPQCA
* = called active by the depositor.

How did CC(=O)N1CCN(C(=S)NC(=O)c2ccc(S(=O)(=O)N3CCOCC3)cc2)CC1 do in these assays?
MrgX1 antagonist: inactive; RGS4 act: inactive; MrgX1 agonist: inactive; MrgX1 allo act: inactive; RGS4 block: inactive

What do the screens show for `CSc1ccc(CN(C)Cc2cc(=O)oc3c(C)c(C)ccc23)cc1`?
MrgX1 antagonist: inactive; RGS4 act: -7.2*; MrgX1 agonist: inactive; MrgX1 allo act: inactive; RGS4 block: inactive

How did CC(OC(=O)c1ccc2c(=O)n3c(nc2c1)CCCCC3)C(=O)Nc1ccc(F)cc1Cl (configuration not stated) do in these assays?
MrgX1 antagonist: inactive; RGS4 act: inactive; MrgX1 agonist: inactive; MrgX1 allo act: inactive; RGS4 block: inactive

Results for CCOc1ccc2nc(N3CCC(C(=O)N4CCN(c5ncccn5)CC4)CC3)sc2c1 ?
MrgX1 antagonist: -8.1*; RGS4 act: inactive; MrgX1 agonist: inactive; MrgX1 allo act: inactive; RGS4 block: inactive

How did Cc1ccc(C(=O)NC(=S)N2CCN(C(=O)OC(C)(C)C)CC2)cc1Br do in these assays?
MrgX1 antagonist: inactive; RGS4 act: inactive; MrgX1 agonist: inactive; MrgX1 allo act: inactive; RGS4 block: inactive

What do the screens show for `C/C(=N\NC(=O)c1cccc([N+](=O)[O-])c1)c1ccncc1`?
MrgX1 antagonist: inactive; RGS4 act: inactive; MrgX1 agonist: inactive; MrgX1 allo act: inactive; RGS4 block: inactive

What do the screens show for `Cc1cc2cccc(C)c2nc1SCC(=O)NNC(=O)c1ccco1`?
MrgX1 antagonist: inactive; RGS4 act: inactive; MrgX1 agonist: inactive; MrgX1 allo act: 12*; RGS4 block: inactive

Results for O=C(CCCN1C(=O)/C(=C/c2cccs2)SC1=S)Nc1cccnc1 ?
MrgX1 antagonist: -5.6*; RGS4 act: inactive; MrgX1 agonist: inactive; MrgX1 allo act: inactive; RGS4 block: inactive

What do the screens show for `COc1ccc(CN2CCN(CCc3ccccc3)C(CCO)C2)cc1Cn1cncn1` (configuration not stated)?
MrgX1 antagonist: inactive; RGS4 act: inactive; MrgX1 agonist: inactive; MrgX1 allo act: inactive; RGS4 block: inactive

What do the screens show for `Cc1oc(-c2ccccc2Cl)nc1CN1CCCCC1c1cccnc1` (configuration not stated)?
MrgX1 antagonist: inactive; RGS4 act: inactive; MrgX1 agonist: 41*; MrgX1 allo act: inactive; RGS4 block: inactive

Results for CCN(CC)c1ccc(/C=C/c2ccc3ccc(OC)cc3[n+]2CC)cc1 ?
MrgX1 antagonist: -9.3*; RGS4 act: -8.5*; MrgX1 agonist: inactive; MrgX1 allo act: inactive; RGS4 block: inactive

Results for CCCCN1CC[C@H]2C=CC[C@@H](C(=O)NCc3ccc(OC)cc3)[C@H]2C1=O ?
MrgX1 antagonist: inactive; RGS4 act: inactive; MrgX1 agonist: inactive; MrgX1 allo act: inactive; RGS4 block: inactive

How did Cc1ccc(Cl)cc1N1CCN(C(=O)Cn2ncn3cccc3c2=O)CC1 do in these assays?
MrgX1 antagonist: inactive; RGS4 act: inactive; MrgX1 agonist: inactive; MrgX1 allo act: inactive; RGS4 block: inactive

How did COc1cc2nc(Nc3cccc(F)c3)nc(N)c2cc1OC do in these assays?
MrgX1 antagonist: inactive; RGS4 act: -7*; MrgX1 agonist: inactive; MrgX1 allo act: inactive; RGS4 block: inactive

How did CC(Oc1ccc(Br)cc1)C(=O)Nc1cc(S(=O)(=O)N2CCOCC2)ccc1N1CCCC1 (configuration not stated) do in these assays?
MrgX1 antagonist: inactive; RGS4 act: inactive; MrgX1 agonist: inactive; MrgX1 allo act: inactive; RGS4 block: inactive

How did CCOc1ccc(C(=O)NCc2ccco2)cc1OC do in these assays?
MrgX1 antagonist: inactive; RGS4 act: inactive; MrgX1 agonist: inactive; MrgX1 allo act: inactive; RGS4 block: inactive

Results for CCOC(=O)C1(CCCc2ccccc2)CCN(C(=O)CN2CCOC2=O)CC1 ?
MrgX1 antagonist: inactive; RGS4 act: inactive; MrgX1 agonist: inactive; MrgX1 allo act: 7.3*; RGS4 block: inactive

How did O=c1c2ccccc2nc(SCc2ccccc2Cl)n1Cc1ccccc1 do in these assays?
MrgX1 antagonist: -6.8*; RGS4 act: inactive; MrgX1 agonist: inactive; MrgX1 allo act: inactive; RGS4 block: inactive

How did CCOC(=O)c1c(C)[nH]c(C(=O)/C(C#N)=C/c2ccc(OCC)cc2)c1C do in these assays?
MrgX1 antagonist: inactive; RGS4 act: -7.6*; MrgX1 agonist: inactive; MrgX1 allo act: inactive; RGS4 block: inactive

How did COc1ccc(Cc2nnc(NC(=O)c3cccs3)s2)cc1OC do in these assays?
MrgX1 antagonist: inactive; RGS4 act: inactive; MrgX1 agonist: inactive; MrgX1 allo act: inactive; RGS4 block: inactive

What do the screens show for `CC(NC(=O)Cn1cc(C(F)(F)F)ccc1=O)c1ccc(F)cc1` (configuration not stated)?
MrgX1 antagonist: inactive; RGS4 act: inactive; MrgX1 agonist: inactive; MrgX1 allo act: 6.9*; RGS4 block: inactive

What do the screens show for `CC1=CC2=NC(=O)/C(=C\c3cc(C)n(-c4ccccc4F)c3C)C(=N)N2O1`?
MrgX1 antagonist: inactive; RGS4 act: inactive; MrgX1 agonist: inactive; MrgX1 allo act: inactive; RGS4 block: inactive

Results for CC(=O)O[C@H]1CC[C@]2(C)[C@H]3CC=C4[C@@H]5[C@@H](C)[C@H](C)CC[C@]5(C(=O)O)CC[C@@]4(C)[C@]3(C)CC[C@H]2C1(C)C ?
MrgX1 antagonist: inactive; RGS4 act: inactive; MrgX1 agonist: inactive; MrgX1 allo act: inactive; RGS4 block: 14*

What do the screens show for `COc1cc(C(=O)Nc2cnc(NC(=O)C(C)C)cc2C)cc(OC)c1OC`?
MrgX1 antagonist: -5.7*; RGS4 act: inactive; MrgX1 agonist: inactive; MrgX1 allo act: inactive; RGS4 block: inactive

What do the screens show for `CCCc1cc(C(=O)Nc2ccc(C(=O)c3ccc(C)cc3)cc2)n(C)n1`?
MrgX1 antagonist: inactive; RGS4 act: -7.4*; MrgX1 agonist: inactive; MrgX1 allo act: inactive; RGS4 block: inactive

What do the screens show for `Cc1cc(NC(=O)CC2CCCC2)ccc1Br`?
MrgX1 antagonist: inactive; RGS4 act: inactive; MrgX1 agonist: inactive; MrgX1 allo act: inactive; RGS4 block: inactive

What do the screens show for `Cc1cc(C)c(S(=O)(=O)Nc2ccc3c4c(cccc24)CC3)c(C)c1`?
MrgX1 antagonist: inactive; RGS4 act: -7.5*; MrgX1 agonist: inactive; MrgX1 allo act: inactive; RGS4 block: inactive
